Measured values collected from several papers.
Converted amounts (≈) assume the structure as drawn.

With c1ccc([Se][Au]=[c]2n(C3CCCCC3)ccn2C2CCCCC2)cc1 the IC50 was 1.1 µM (HT-29; cell growth or viability, crystal violet).
Clc1nc[n]([Au][PH](c2ccccc2)(c2ccccc2)c2ccccc2)c1Cl has an IC50 of 54.9 µM (IMR-90; cell growth or viability, MTT; 48 h).
NNC(=O)c1ccncc1 has an MIC90 of 0.24 µg/mL (≈ 1.75 µM) (Mycobacterium tuberculosis variant bovis BCG; microbial growth; BCG).
C[C@@H](O)[C@H]1C(=O)N2C(C(=O)O)=C(S[C@@H]3CN[C@H](C(=O)N(C)C)C3)[C@H](C)[C@H]12 gave an MIC of over 8 µg/mL (Klebsiella pneumoniae; microbial growth; ATCCBAA1705; drug-resistant strain).
N.N.[Cl][Pt][Cl] gave an inhibition of 95% (CA46; cell growth or viability, ATP luminescence; 10 µM, 72 h).
The MIC of [H]/N=C(/N)N[C@H]1[C@H](O)[C@@H](O)[C@H](O[C@@H]2O[C@@H](C)[C@](O)(C=O)[C@H]2O[C@@H]2O[C@@H](CO)[C@H](O)[C@@H](O)[C@@H]2NC)[C@@H](N/C(N)=N\[H])[C@@H]1O is reported as 2 µg/mL (≈ 3.44 µM) (Klebsiella pneumoniae; microbial growth, broth dilution; ATCC43816).
C[C@H]1COc2c(N3CCN(C)CC3)c(F)cc3c(=O)c(C(=O)O)cn1c23 has an MIC of over 8 µg/mL (Klebsiella pneumoniae; microbial growth; ATCCBAA1705; drug-resistant strain).
NCC[C@H](O)C(=O)N[C@@H]1C[C@H](N)[C@@H](O[C@H]2O[C@H](CN)[C@@H](O)[C@H](O)[C@H]2O)[C@H](O)[C@H]1O[C@H]1O[C@H](CO)[C@@H](O)[C@H](N)[C@H]1O has an MIC50 of 0.32 µg/mL (≈ 0.546 µM) (Mycobacterium tuberculosis variant bovis BCG; microbial growth; BCG).
With N#Cc1nc[n]([Au][PH](c2ccccc2)(c2ccccc2)c2ccccc2)c1C#N the IC50 was 64 µM (IMR-90; cell growth or viability, MTT; 48 h).
